Reference: ChEMBL document CHEMBL4257478, “Design, synthesis and evaluation of (R)-3-(7-(methyl(7H-pyrrolo[2,3-d]pyrimidin-4-yl)amino)-5-azaspiro[2.4]heptan-5-yl)-3-oxopropanenitrile as a JAK1-selective inhibitor” (Medchemcomm, 2018)

Columns and labels:
[1] = Metabolic stability in mouse liver microsomes assessed as parent compound remaining at 1 uM preincubated for 5 mins followed by addition of NADPH regenerating system and measured after 30 mins by LC-MS/MS method; format: ADME, microsome; conditions: read-out: Stability
Method in brief: (§1)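 Liver microsomes (0.5 mg/mL; human, dog or mouse) in 0.1 M phosphate buffer with test article at 1 μM, preincubated 5 min at 37 °C. NADPH regenerating system added, then 30 min at 37 °C. Acetonitrile with chlorpropamide internal standard added, sample centrifuged, supernatant analysed by LC-MS/MS.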

[2] = Metabolic stability in human liver microsomes assessed as parent compound remaining at 1 uM preincubated for 5 mins followed by addition of NADPH regenerating system and measured after 30 mins by LC-MS/MS method; format: ADME, microsome; conditions: read-out: Stability; method in brief: as §1
CYP2C9 = CYP2C9 (Homo sapiens, UniProt P11712); assay: Inhibition of CYP2C9 in human liver microsomes assessed as remaining activity at 10 uM using tolbutamide as substrate preincubated for 5 mins followed by addition of NADPH regenerating system and measured after 15 mins by LC-MS/MS analysis relative to control; format: ADME; conditions: probe tolbutamide, read-out: Activity
Method in brief: (§2)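 Human liver microsomes (0.25 mg/mL) in 0.1 M phosphate buffer with test article at 0 or 10 μM and substrate cocktail, preincubated 5 min at 37 °C. Cocktail A: phenacetin 50 μM, coumarin 2.5 μM, S-mephenytoin 100 μM, dextromethorphan 5 μM, midazolam 2.5 μM. Cocktail B: bupropion 50 μM, amodiaquine 2.5 μM, tolbutamide 100 μM, chlorzoxazone 50 μM. NADPH system added, then 15 min at 37 °C; acetonitrile quench, LC-MS/MS.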

CYP1A2 = biological target: T1, CYP1A2 (Homo sapiens, UniProt P05177); assay: Inhibition of CYP1A2 in human liver microsomes assessed as remaining activity at 10 uM using phenacetin as substrate preincubated for 5 mins followed by addition of NADPH regenerating system and measured after 15 mins by LC-MS/MS analysis relative to control; format: ADME; conditions: probe phenacetin, read-out: Activity; method in brief: as §2
T1 sequence (P05177 whole entry): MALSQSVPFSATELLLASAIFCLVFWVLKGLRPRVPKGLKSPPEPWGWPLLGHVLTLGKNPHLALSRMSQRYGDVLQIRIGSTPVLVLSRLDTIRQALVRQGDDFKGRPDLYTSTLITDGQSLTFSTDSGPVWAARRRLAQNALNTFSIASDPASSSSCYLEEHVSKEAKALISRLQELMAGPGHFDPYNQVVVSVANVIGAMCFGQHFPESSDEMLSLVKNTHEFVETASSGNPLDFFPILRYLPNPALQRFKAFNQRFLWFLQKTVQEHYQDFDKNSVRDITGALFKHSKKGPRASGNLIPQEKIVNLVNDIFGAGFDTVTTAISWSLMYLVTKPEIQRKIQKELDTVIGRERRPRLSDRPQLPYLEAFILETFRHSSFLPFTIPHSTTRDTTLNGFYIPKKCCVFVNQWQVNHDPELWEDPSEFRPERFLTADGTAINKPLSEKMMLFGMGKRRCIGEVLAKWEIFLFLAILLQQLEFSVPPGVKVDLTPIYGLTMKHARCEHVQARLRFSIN

[3] = Metabolic stability in rat liver microsomes assessed as parent compound remaining at 1 uM preincubated for 5 mins followed by addition of NADPH regenerating system and measured after 30 mins by LC-MS/MS method; format: ADME, microsome; conditions: read-out: Stability
Method in brief: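 Liver microsomes (0.5 mg/mL) in 0.1 M phosphate buffer with test article at 1 μM. Preincubated 5 min at 37 °C, then NADPH regeneration system added and incubated 30 min at 37 °C. Quenched with acetonitrile containing chlorpropamide internal standard and centrifuged; supernatant analysed by LC-MS/MS for % parent remaining. Verapamil served as positive control.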

CYP2C19 = CYP2C19 (Homo sapiens, UniProt P33261); assay: Inhibition of CYP2C19 in human liver microsomes assessed as remaining activity at 10 uM using S-mephenytoin as substrate preincubated for 5 mins followed by addition of NADPH regenerating system and measured after 15 mins by LC-MS/MS analysis relative to control; format: ADME; conditions: probe S-mephenytoin, read-out: Activity; method in brief: as §2
CYP2A6 = biological target: T2, CYP2A6 (Homo sapiens, UniProt P11509); assay: Inhibition of CYP2A6 in human liver microsomes assessed as remaining activity at 10 uM using coumarin as substrate preincubated for 5 mins followed by addition of NADPH regenerating system and measured after 15 mins by LC-MS/MS analysis relative to control; format: ADME; conditions: probe coumarin, read-out: Activity; method in brief: as §2
T2 sequence (P11509 whole entry): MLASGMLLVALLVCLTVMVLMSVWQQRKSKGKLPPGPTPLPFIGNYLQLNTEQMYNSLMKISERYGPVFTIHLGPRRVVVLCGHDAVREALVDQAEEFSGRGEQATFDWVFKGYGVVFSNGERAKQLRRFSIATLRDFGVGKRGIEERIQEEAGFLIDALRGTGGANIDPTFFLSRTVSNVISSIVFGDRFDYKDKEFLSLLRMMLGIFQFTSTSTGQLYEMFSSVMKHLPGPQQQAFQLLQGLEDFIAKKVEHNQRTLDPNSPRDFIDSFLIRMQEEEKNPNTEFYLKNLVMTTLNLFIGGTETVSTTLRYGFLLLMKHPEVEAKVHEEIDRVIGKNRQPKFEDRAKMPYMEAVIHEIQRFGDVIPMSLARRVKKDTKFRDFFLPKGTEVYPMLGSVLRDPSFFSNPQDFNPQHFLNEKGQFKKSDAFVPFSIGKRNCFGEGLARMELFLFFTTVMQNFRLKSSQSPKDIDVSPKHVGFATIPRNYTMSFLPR

[4] = Metabolic stability in human plasma assessed as parent compound remaining at 10 uM after 120 mins by LC-MS/MS method; format: ADME, cell-free; conditions: read-out: Stability
Method in brief: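 Human plasma spiked with test article at 10 μM and incubated at 37 °C for 0, 30 and 120 min. Acetonitrile with chlorpropamide internal standard added, sample centrifuged at 4 °C, supernatant analysed by LC-MS/MS; result given as percent remaining.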

[5] = Apparent permeability across apical to basolateral side in human Caco2 cells at 25 uM measured every 15 mins for 60 mins by LC-MS/MS method; format: ADME, cell-based; conditions: Caco-2
Method in brief: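 Caco-2 cells were seeded at 1×10^6 per 12-well transwell and grown 3 weeks. Test article was 25 μM in HBSS transport buffer (10 mM glucose, 4 mM bicarbonate, 1 mM HEPES, pH 7.4), added to the apical or basolateral side. Incubated 60 min at 37 °C with sampling every 15 min; LC-MS/MS read-out.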

[6] = Metabolic stability in rat plasma assessed as parent compound remaining at 10 uM after 120 mins by LC-MS/MS method; format: ADME, cell-free; conditions: read-out: Stability
Method in brief: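 Rat plasma spiked with test article at 10 μM and incubated at 37 °C, sampled at 0, 30 and 120 min. Acetonitrile containing chlorpropamide internal standard added, then vortexed and centrifuged at 4 °C; supernatant quantified by LC-MS/MS as % remaining. Procaine and diltiazem served as positive controls.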

Chain of CYP2C19 (P33261 whole entry): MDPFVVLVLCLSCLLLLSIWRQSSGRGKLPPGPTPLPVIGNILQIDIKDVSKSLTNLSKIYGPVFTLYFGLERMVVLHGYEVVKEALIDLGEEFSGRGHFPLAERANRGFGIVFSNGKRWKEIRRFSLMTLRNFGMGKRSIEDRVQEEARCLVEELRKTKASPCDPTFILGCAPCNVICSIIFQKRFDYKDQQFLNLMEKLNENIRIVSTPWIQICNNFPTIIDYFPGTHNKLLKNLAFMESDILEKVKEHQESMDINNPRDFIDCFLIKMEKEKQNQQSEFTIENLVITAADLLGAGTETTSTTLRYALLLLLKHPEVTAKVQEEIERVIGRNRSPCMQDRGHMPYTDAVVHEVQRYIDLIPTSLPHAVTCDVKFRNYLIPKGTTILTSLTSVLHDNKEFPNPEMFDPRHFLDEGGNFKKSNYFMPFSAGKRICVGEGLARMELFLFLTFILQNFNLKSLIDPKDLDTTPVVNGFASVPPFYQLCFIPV
Chain of CYP2C9 (P11712 whole entry): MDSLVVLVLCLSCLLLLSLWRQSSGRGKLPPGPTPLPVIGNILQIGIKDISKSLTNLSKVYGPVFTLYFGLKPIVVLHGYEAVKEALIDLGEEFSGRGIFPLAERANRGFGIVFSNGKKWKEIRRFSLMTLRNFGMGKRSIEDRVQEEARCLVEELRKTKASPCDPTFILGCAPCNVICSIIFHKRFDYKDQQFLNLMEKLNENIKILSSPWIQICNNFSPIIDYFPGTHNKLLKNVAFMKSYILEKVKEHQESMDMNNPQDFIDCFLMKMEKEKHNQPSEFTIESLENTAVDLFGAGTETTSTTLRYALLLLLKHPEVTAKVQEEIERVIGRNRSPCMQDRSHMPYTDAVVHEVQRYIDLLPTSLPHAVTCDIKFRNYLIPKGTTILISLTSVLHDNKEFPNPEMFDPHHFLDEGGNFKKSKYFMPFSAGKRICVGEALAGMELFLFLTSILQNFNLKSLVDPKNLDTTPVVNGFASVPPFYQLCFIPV

| remaining at 0.5 h, 1 µM [1] | remaining at 0.5 h, 1 µM [2] | activity at 0.25 h, 10 µM (CYP2C9) | activity at 0.25 h, 10 µM (CYP1A2) | remaining at 0.5 h, 1 µM [3] | activity at 0.25 h, 10 µM (CYP2C19) | activity at 0.25 h, 10 µM (CYP2A6) | remaining at 2 h, 10 µM [4] | Papp A→B at 1 h, 25 µM [5] | remaining at 2 h, 10 µM [6] | Structure (SMILES) |
| --- | --- | --- | --- | --- | --- | --- | --- | --- | --- | --- |
| 33.9% | 79.7% | 90.7% | 99.9% | 22.9% | 93.8% | 96.7% | > 100% | 25.4 ×10⁻⁶ cm/s | > 100% | CCS(=O)(=O)N1C[C@H](N(C)c2ncnc3[nH]ccc23)C2(CC2)C1 |
| 3.2% | 6% | 50.4% | 65.7% | 2.4% | 55.8% | 87.2% | 98.6% | 13.4 ×10⁻⁶ cm/s | > 100% | CN(c1ncnc2[nH]ccc12)[C@H]1CN(S(=O)(=O)c2cccc(C#N)c2)CC12CC2 |
| 84.9% | 94.6% | 84.4% | 92.5% | 84.8% | 66% | 92% | 98.5% | 6.6 ×10⁻⁶ cm/s | 89.6% | CN(c1ncnc2[nH]ccc12)[C@H]1CN(C(=O)CC#N)CC12CC2 |
